# In ChEMBL document CHEMBL2424632, “Substituted 2-hydroxy-N-(arylalkyl)benzamides induce apoptosis in cancer cell lines” (Eur J Med Chem, 2013):
# Activity calls are given as the source filed them. The rule behind the calls is not given here.
# Tests used:
# [1] = tested on: K562; assay: Cytotoxicity against human K562 cells after 72 hrs by calcein-AM assay; type: functional, cell-based; conditions: K562, 72 h
# [2] = tested on: MCF7; assay: Cytotoxicity against human MCF7 cells after 72 hrs by calcein-AM assay; type: functional, cell-based; conditions: MCF7, 72 h
# [3] = tested on: G-361; assay: Induction of apoptosis in human G361 cells assessed as caspase-3/7 activation at 2 uM after 24 hrs by fluorescence assay relative to control; type: functional
# Method in brief: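 G361 cells seeded at 20,000 per well overnight, then exposed 24 h to compound at 2 µM final. 3x caspase-3/7 buffer (HEPES pH 7.4, NaCl, KCl, MgCl2, EGTA, NP-40, CHAPS, sucrose, DTT, PMSF) with Ac-DEVD-AMC substrate added; incubated 37 °C, fluorescence read after 4 h at 346/442 nm; activity expressed relative to untreated cells.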
# [4] = tested on: G-361; assay: Downregulation of cyclin B protein expression in human G361 cells at 0.22 to 6 uM after 24 hrs by immunoblotting analysis; type: functional, cell-based
# Method in brief: (§1)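 Asynchronous G361 cells exposed 24 h; lysates made by harvesting in Laemmli sample buffer, resolved by SDS-PAGE, electroblotted to nitrocellulose, blocked, probed overnight with specific primary antibodies, then peroxidase-conjugated secondary antibodies; actin served as loading control.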
# [5] = tested on: G-361; assay: Induction of apoptosis in human G361 cells assessed as decrease in BCL-XL protein expression after 24 hrs by immunoblotting analysis; type: functional, cell-based; method in brief: as §1
# [6] = tested on: G-361; assay: Induction of autophagy in human G361 cells assessed as fragmentation of LC3 at 0.2 to 6 uM after 24 hrs by immunoblotting analysis; type: functional, cell-based; method in brief: as §1
# [7] = tested on: G-361; assay: Cell cycle arrest in human G361 cells assessed as decrease in S phase population at 0.25 to 4 uM after 24 hrs by propidium iodide staining-based flow cytometric analysis in presence of BrdU; type: functional
# Method in brief: (§2)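 Asynchronously growing cells treated 24 h; cultures pulse-labelled with 10 µM BrdU for 30 min at 37 °C before harvest, washed in PBS, fixed in 70% ethanol, denatured in 2 M HCl, neutralized, stained with fluorescein anti-BrdU antibody then propidium iodide; flow cytometry with 488 nm laser; sub-G1 and BrdU-positive S-phase fractions scored.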
# [8] = tested on: G-361; assay: Induction of apoptosis in human G361 cells assessed as increase in p53 mRNA level; type: functional, cell-based
# [9] = tested on: G-361; assay: Effect on CDK2 protein expression in human G361 cells at 0.22 to 6 uM after 24 hrs by immunoblotting analysis; type: functional, cell-based; method in brief: as §1
# [10] = tested on: G-361; assay: Effect on CDK1 protein expression in human G361 cells at 0.22 to 6 uM after 24 hrs by immunoblotting analysis; type: functional, cell-based; method in brief: as §1
# [11] = target: Mitogen-activated protein kinase; ERK1/ERK2 (Homo sapiens) (UniProt P27361+P28482); assay: Inhibition of ERK1/2 phosphorylation at Thr202/Tyr204 in human G361 cells at 0.22 to 6 uM after 24 hrs by immunoblotting analysis; type: cell-based; conditions: G-361; method in brief: as §1
# Chain of Mitogen-activated protein kinase; ERK1/ERK2 (Homo sapiens) (P27361 whole entry, looked up): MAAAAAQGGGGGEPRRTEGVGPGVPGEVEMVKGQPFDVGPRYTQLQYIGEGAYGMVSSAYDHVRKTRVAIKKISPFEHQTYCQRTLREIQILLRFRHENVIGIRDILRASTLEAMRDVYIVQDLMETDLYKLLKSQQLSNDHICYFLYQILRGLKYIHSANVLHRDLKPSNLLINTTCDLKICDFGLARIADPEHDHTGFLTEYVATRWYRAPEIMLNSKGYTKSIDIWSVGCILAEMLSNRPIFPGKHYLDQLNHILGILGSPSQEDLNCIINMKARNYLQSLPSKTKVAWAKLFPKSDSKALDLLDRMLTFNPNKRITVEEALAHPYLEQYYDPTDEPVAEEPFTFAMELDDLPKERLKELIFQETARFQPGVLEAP
# Chain of Mitogen-activated protein kinase; ERK1/ERK2 (Homo sapiens) (P28482 whole entry, looked up): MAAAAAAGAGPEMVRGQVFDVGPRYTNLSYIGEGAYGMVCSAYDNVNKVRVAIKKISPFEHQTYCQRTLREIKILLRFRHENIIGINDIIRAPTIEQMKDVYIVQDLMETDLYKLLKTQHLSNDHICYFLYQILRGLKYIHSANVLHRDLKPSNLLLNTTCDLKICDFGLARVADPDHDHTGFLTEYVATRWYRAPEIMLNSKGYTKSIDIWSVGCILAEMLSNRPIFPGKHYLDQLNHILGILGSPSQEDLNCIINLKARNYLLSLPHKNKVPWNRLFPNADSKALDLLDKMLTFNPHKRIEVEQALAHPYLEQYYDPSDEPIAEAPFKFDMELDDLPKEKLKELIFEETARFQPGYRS
# [12] = tested on: G-361; assay: Downregulation of MDM2 protein expression in human G361 cells at 0.2 to 6 uM after 24 hrs by immunoblotting analysis; type: functional, cell-based; method in brief: as §1
# [13] = tested on: G-361; assay: Upregulation of p27KIP1 protein expression in human G361 cells at 2 to 6 uM after 24 hrs by immunoblotting analysis; type: functional, cell-based; method in brief: as §1
# [14] = tested on: G-361; assay: Induction of apoptosis in human G361 cells; type: functional, cell-based
# [15] = tested on: G-361; assay: Induction of apoptosis in human G361 cells assessed as increase in p53 protein level at 0.2 to 6 uM after 24 hrs by immunoblotting analysis; type: functional, cell-based; method in brief: as §1
# [16] = tested on: G-361; assay: Induction of apoptosis in human G361 cells assessed as PARP-1 cleavage at 0.2 to 6 uM after 24 hrs by immunoblotting analysis; type: functional, cell-based; method in brief: as §1
# [17] = tested on: HOS; assay: Cytotoxicity against human HOS cells after 72 hrs by calcein-AM assay; type: functional, cell-based
# [18] = tested on: G-361; assay: Effect on cyclin E protein expression in human G361 cells at 0.22 to 6 uM after 24 hrs by immunoblotting analysis; type: functional, cell-based; method in brief: as §1
# [19] = tested on: G-361; assay: Induction of apoptosis in human G361 cells assessed as decrease in caspase-3 zymogene at 0.2 to 6 uM after 24 hrs by immunoblotting analysis; type: functional, cell-based; method in brief: as §1
# [20] = tested on: G-361; assay: Induction of apoptosis in human G361 cells assessed as decrease in caspase-7 zymogene at 0.2 to 6 uM after 24 hrs by immunoblotting analysis; type: functional, cell-based; method in brief: as §1
# [21] = tested on: G-361; assay: Induction of apoptosis in human G361 cells assessed as increase in BCL-2 protein expression at 0.2 to 6 uM after 24 hrs by immunoblotting analysis; type: functional, cell-based; method in brief: as §1
# [22] = tested on: G-361; assay: Induction of apoptosis in human G361 cells assessed as caspase-9 cleavage at 0.2 to 6 uM after 24 hrs by immunoblotting analysis; type: functional, cell-based; method in brief: as §1
# [23] = tested on: G-361; assay: Cytotoxicity against human G361 cells after 72 hrs by calcein-AM assay; type: functional, cell-based; conditions: G-361, 72 h
# [24] = tested on: G-361; assay: Cell cycle arrest in human G361 cells assessed as increase in sub-G1 phase population at 1 to 4 uM after 24 hrs by propidium iodide staining-based flow cytometric analysis in presence of BrdU; type: functional; method in brief: as §2
# [25] = tested on: HCT-116; assay: Cytotoxicity against human HCT116 cells after 72 hrs by calcein-AM assay; type: functional, cell-based; conditions: HCT-116, 72 h
# [26] = tested on: G-361; assay: Upregulation of p27KIP1 protein expression in human G361 cells at 670 nM after 24 hrs by immunoblotting analysis; type: functional, cell-based; method in brief: as §1
# [27] = target: RAC-alpha serine/threonine-protein kinase (Homo sapiens) (UniProt P31749); assay: Inhibition of AKT phosphorylation at Ser473 in human G361 cells at 0.22 to 6 uM after 24 hrs by immunoblotting analysis; type: cell-based; conditions: G-361; method in brief: as §1
# Chain of RAC-alpha serine/threonine-protein kinase (Homo sapiens) (P31749 whole entry): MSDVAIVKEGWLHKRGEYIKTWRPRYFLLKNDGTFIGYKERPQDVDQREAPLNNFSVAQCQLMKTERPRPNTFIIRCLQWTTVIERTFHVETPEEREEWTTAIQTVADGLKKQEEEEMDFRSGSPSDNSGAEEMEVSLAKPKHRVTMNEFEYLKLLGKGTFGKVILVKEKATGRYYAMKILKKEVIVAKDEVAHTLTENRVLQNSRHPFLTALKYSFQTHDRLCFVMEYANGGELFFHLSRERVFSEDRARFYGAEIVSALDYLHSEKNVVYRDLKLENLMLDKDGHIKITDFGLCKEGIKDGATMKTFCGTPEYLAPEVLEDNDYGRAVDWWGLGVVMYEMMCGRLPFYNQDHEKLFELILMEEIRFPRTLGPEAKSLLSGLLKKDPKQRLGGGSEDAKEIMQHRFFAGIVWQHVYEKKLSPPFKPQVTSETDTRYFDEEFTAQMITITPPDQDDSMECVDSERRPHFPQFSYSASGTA
# [28] = tested on: G-361; assay: Downregulation of p53 protein expression in human G361 cells at 0.2 to 6 uM after 24 hrs by immunoblotting analysis; type: functional, cell-based; method in brief: as §1
# [29] = tested on: G-361; assay: Downregulation of CDK4 protein expression in human G361 cells at 0.22 to 6 uM after 24 hrs by immunoblotting analysis; type: functional, cell-based; method in brief: as §1
# [30] = tested on: G-361; assay: Downregulation of cyclin A protein expression in human G361 cells at 0.22 to 6 uM after 24 hrs by immunoblotting analysis; type: functional, cell-based; method in brief: as §1
# [31] = tested on: HeLa; assay: Cytotoxicity against human HeLa cells after 72 hrs by calcein-AM assay; type: functional, cell-based
smiles,measurement,setting,value
CC(C)[C@H](NC(=O)c1cc(Cl)ccc1O)C(=O)Nc1ccc(Cl)cc1,IC50,[1],> 20 µM
same,IC50,[2],> 10 µM
C[C@@H](NC(=O)c1ccc(Cl)cc1O)C(=O)Nc1ccc(Cl)cc1,IC50,[1],> 10 µM
same,IC50,[2],> 10 µM
O=C(N[C@@H](Cc1ccccc1)C(=O)Nc1ccc(Cl)c(Cl)c1)c1ccc(Cl)cc1O,IC50,[1],> 10 µM
same,IC50,[2],7.3 µM
O=C(N[C@H](Cc1ccccc1)C(=O)Nc1ccc(Cl)cc1)c1cc(Cl)ccc1O,fold change (FC),[3],>10
same,Activity,[4],Active
same,Activity,[5],Dose-dependent effect
same,Activity,[6],Active
same,Activity,[7],Active
same,Activity,[8],inactive
same,IC50,[1],2.5 µM
same,Activity,[9],Active
same,Activity,[10],Active
same,inhibition,[11],Active
same,Activity,[12],Active
same,Activity,[13],inactive
same,Activity,[14],Dose-dependent effect
same,Activity,[15],inactive
same,Activity,[16],Active
same,IC50,[17],2.5 µM
same,Activity,[18],Active
same,Activity,[19],Active
same,Activity,[20],Active
same,Activity,[21],Active
same,Activity,[22],Active
same,IC50,[23],1.3 µM
same,Activity,[24],Active
same,IC50,[25],1.7 µM
same,Activity,[26],Active
same,inhibition,[27],Active
same,Activity,[28],Active
same,Activity,[29],Active
same,IC50,[2],3.5 µM
same,Activity,[30],Active
same,IC50,[31],1.1 µM
O=C(N[C@H](Cc1ccccc1)C(=O)Nc1ccc(Cl)c(Cl)c1)c1cc(Cl)ccc1O,IC50,[1],> 10 µM
same,IC50,[2],> 10 µM
Cc1ccc(NC(=O)[C@H](C)NC(=O)c2cc(Cl)ccc2O)cc1,IC50,[1],> 10 µM
same,IC50,[2],> 10 µM
O=C(N[C@@H](Cc1ccccc1)C(=O)Nc1cccc(Cl)c1)c1cc(Cl)ccc1O,IC50,[1],> 10 µM
same,IC50,[2],> 10 µM
CC(C)[C@H](NC(=O)c1cc(Cl)ccc1O)C(=O)Nc1cccc(Cl)c1,IC50,[1],> 10 µM
same,IC50,[2],> 10 µM
O=C(N[C@H](Cc1ccccc1)C(=O)Nc1cccc(Cl)c1)c1cc(Cl)ccc1O,IC50,[1],> 20 µM
same,IC50,[2],18.4 µM
O=C(CNC(=O)c1cc(Cl)ccc1O)Nc1ccc(Cl)c(Cl)c1,IC50,[1],> 20 µM
same,IC50,[2],> 20 µM
O=C(CNC(=O)c1cc(Cl)ccc1O)Nc1cccc(Cl)c1,IC50,[1],> 10 µM
same,IC50,[2],> 10 µM
CC(C)[C@H](NC(=O)c1ccc(Cl)cc1O)C(=O)Nc1ccc(Cl)c(Cl)c1,IC50,[1],> 10 µM
same,IC50,[2],> 10 µM
C[C@H](NC(=O)c1cc(Cl)ccc1O)C(=O)Nc1cccc(Cl)c1,IC50,[1],> 10 µM
same,IC50,[2],> 10 µM
CC(C)[C@@H](NC(=O)c1cc(Cl)ccc1O)C(=O)Nc1cccc(Cl)c1,IC50,[1],> 10 µM
same,IC50,[2],> 10 µM
C[C@@H](NC(=O)c1cc(Cl)ccc1O)C(=O)Nc1ccc(Cl)cc1,IC50,[1],> 20 µM
same,IC50,[2],> 20 µM
CC(C)[C@H](NC(=O)c1cc(Cl)ccc1O)C(=O)Nc1ccc(Cl)c(Cl)c1,IC50,[1],> 10 µM
same,IC50,[2],> 10 µM
Cc1ccc(NC(=O)c2ccc(CN3CCN(C)CC3)cc2)cc1Nc1nccc(-c2cccnc2)n1 [IMATINIB],IC50,[1],0.5 µM
same,IC50,[2],> 10 µM
